The text below walks through data of ChEMBL document CHEMBL1671789, “Evaluation of quinazoline analogues as glucocerebrosidase inhibitors with chaperone activity” (J Med Chem, 2011).

As a reminder, the ΔTm is the shift of the melting midpoint relative to a reference.

Residue numbers refer to the chain shown, from its start. Active and inactive are the calls of the source.

A short description of assay [1]: Inhibition of alpha-glucosidase.
The target in assay [2] is T1, Lysosomal acid glucosylceramidase (Homo sapiens) (UniProt P04062).
T1 sequence (whole entry): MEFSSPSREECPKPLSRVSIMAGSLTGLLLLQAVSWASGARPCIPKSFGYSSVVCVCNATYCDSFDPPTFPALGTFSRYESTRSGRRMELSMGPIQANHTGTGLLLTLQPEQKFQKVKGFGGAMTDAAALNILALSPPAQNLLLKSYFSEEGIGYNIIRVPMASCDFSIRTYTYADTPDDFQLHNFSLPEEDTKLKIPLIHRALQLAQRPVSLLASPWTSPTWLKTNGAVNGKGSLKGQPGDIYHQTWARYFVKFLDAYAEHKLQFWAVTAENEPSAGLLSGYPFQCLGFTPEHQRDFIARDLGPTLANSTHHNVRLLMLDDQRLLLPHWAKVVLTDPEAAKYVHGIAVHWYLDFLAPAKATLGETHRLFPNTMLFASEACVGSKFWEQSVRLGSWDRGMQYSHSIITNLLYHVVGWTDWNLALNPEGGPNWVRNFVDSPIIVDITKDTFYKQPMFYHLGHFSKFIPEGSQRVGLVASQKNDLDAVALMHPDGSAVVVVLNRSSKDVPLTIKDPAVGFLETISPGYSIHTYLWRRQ
Put plainly: Binding affinity to recombinant Gcase assessed as change in melting temperature at 600 uM by fluorescence thermal shift technique. In outline: (§1)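 Differential scanning fluorometry on recombinant wild-type GC at 2 μM final with SYPRO Orange, in 150 mM phosphate/citrate pH 4.8. 12-point DMSO dilution series, final 0.1–600 μM, 2% DMSO final; DMSO-only control. Heated 20 to 95 °C at 0.1 °C/s. Fluorescence read at 490 nm excitation, 575 nm emission. Tm derived from melt curves; shift is relative to the protein-only control.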

For assay [3], the target named is T1, Lysosomal acid glucosylceramidase (Homo sapiens).
Assay [4] has the same target. The source holds these as a separate data set.
Assay [5] shares this target. Put plainly: Binding affinity to recombinant Gcase assessed as change in melting temperature at 300 uM by fluorescence thermal shift technique. In short, it runs like this:
as §1

For assay [6] the target is unchanged. The source holds these as a separate data set.
Assay [7] has the same target. The source holds these as a separate data set.
For assay [8], the system named is T2, Lysosomal acid glucosylceramidase (Homo sapiens), P04062 [N409S].
T2 sequence (whole entry): T1 sequence (whole entry) with N409S
Briefly: Increase of GCase N370S mutant trafficking to lysosomes in human fibroblast cells assessed as colocalization of Gcase with Lamp2 at 5 uM after 5 days by immunofluorescence method. The class given is cell-based. In outline:
(§2)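 Primary dermal fibroblasts from N370S/N370S Gaucher patients and a control, in chamber slides. Compounds given for five days, range 1 nM to 25 μM. Cells fixed in 3% paraformaldehyde and permeabilized with 0.1% Triton-X. Stained with rabbit anti-GCase R386 (1:500) and mouse anti-LAMP1 or LAMP-2 (1:100), then Alexa-conjugated secondaries and DAPI. Imaged by confocal microscopy for GC/LAMP2 colocalization.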

For assay [9], the target named is T1, Lysosomal acid glucosylceramidase (Homo sapiens). This is another data set of the same source.
Assay [10] is described as follows: Inhibition of alpha-galactosidase.
The target in assay [11] is T1, Lysosomal acid glucosylceramidase (Homo sapiens). This is another data set of the same source.
The target is the same in assay [12]. The source holds these as a separate data set.
Assay [13] shares this target. Put plainly: Increase of GCase trafficking to lysosomes in human fibroblast cells assessed as colocalization of Gcase with Lamp2 at 5 uM after 5 days by immunofluorescence method. The class given is cell-based. In outline: as §2
For assay [14] the target is unchanged. Briefly: Binding affinity to recombinant Gcase assessed as change in melting temperature at 400 uM by fluorescence thermal shift technique. In outline: as §1
For assay [15] the target is unchanged. Put plainly: Binding affinity to recombinant Gcase assessed as change in melting temperature at 500 uM by fluorescence thermal shift technique. In short, it runs like this:
as §1

The subject of assay [16] is T2, Lysosomal acid glucosylceramidase (Homo sapiens), P04062 [N409S]. Put plainly: Increase of GCase N370S mutant trafficking to lysosomes in human fibroblast cells assessed as colocalization of Gcase with Lamp2 at 10 uM after 5 days by immunofluorescence method. It counts as cell-based. In short, it runs like this: as §2
The target of assay [17] is T1, Lysosomal acid glucosylceramidase (Homo sapiens). Briefly: Increase of GCase trafficking to lysosomes in human fibroblast cells assessed as colocalization of Gcase with Lamp2 at 10 uM after 5 days by immunofluorescence method. The class given is cell-based. In outline: as §2

As for `O=S(=O)(c1ccc2c(c1)OCCO2)N1CCN(c2nc(-c3cccs3)nc3ccccc23)CC1`, the result in assay [1] and in [10] was inactive. Further, the ΔTm in assay [2] worked out at 24.3 °C; in [3], 5.39 °C; in [4], 20.7 °C; in assay [5], 22.8 °C; in assay [6] it was 0.24 °C; in [7], 19.3 °C. Also, the ΔTm was 13.3 °C in assay [9]; 11.7 °C in assay [11]; 0.37 °C in assay [12]; 22.8 °C in assay [14]; 23.4 °C in [15]. For the same molecule, the outcome in [8] and in assay [13] was Active.
As for `COc1ccccc1S(=O)(=O)N1CCN(c2nc(-c3cccs3)nc3ccccc23)CC1`, the result in assay [1] and in assay [10] was inactive. In addition, the ΔTm in assay [4] is 6.86 °C; in assay [5] it was 7.48 °C; in [6] it was 0.55 °C; in [7] it was 3.97 °C; in assay [9], -0.76 °C; in assay [11] it was -0.01 °C. The ΔTm in [12] is 0.6 °C; in [14], 8.09 °C; in [15], 7.69 °C. Also, the result in [8] and in assay [13] was Active.
Turning to `OC[C@H]1CNC[C@@H](O)[C@@H]1O`, the result in assay [1] and in assay [10] was inactive. In addition, the ΔTm stood at 8.25 °C in [4]; 8.98 °C in [5]; 1.16 °C in assay [6]; 7.94 °C in [7]; 6.72 °C in assay [9]; 5.5 °C in assay [11]. For the same molecule, the ΔTm in assay [12] is 0.4 °C; in [14] it was 9.56 °C; in [15] it was 8.75 °C. Also, the outcome in assay [16] and in [17] was Active.
